Results on six compounds are retold here after ChEMBL document CHEMBL4118078, “Developing pyridazine-3-carboxamides to be CB2 agonists: The design, synthesis, structure-activity relationships and docking studies” (Eur J Med Chem, 2017).

A value given as a limit tells only on which side of the number the result lay.

Experiment [1] addresses T1, Cannabinoid receptor 1 (Homo sapiens, UniProt P21554). Put plainly: Agonist activity at CB1 receptor (unknown origin) expressed in CHO cells assessed as induction of calcium mobilization at 10 uM by fluo-4 AM dye-based fluorescence assay relative to CP55940. The format is functional, cell-based. Background: A change in cytosolic calcium serves as a functional read-out for many receptors and channels.

Experiment [2] addresses T2, Cannabinoid receptor 2 (Homo sapiens, UniProt P34972). The experiment can be described thus: Agonist activity at CB2 receptor (unknown origin) expressed in CHO cells assessed as induction of calcium mobilization at 10 uM by fluo-4 AM dye-based fluorescence assay relative to CP55940. The format is functional, cell-based.
Experiment [3] addresses T1, Cannabinoid receptor 1. The experiment can be described thus: Agonist activity at CB1 receptor (unknown origin) expressed in CHO cells assessed as induction of calcium mobilization by fluo-4 AM dye-based fluorescence assay. The format is functional, cell-based.
The target of experiment [4] is T2, Cannabinoid receptor 2. The experiment can be described thus: Agonist activity at CB2 receptor (unknown origin) expressed in CHO cells assessed as induction of calcium mobilization by fluo-4 AM dye-based fluorescence assay. Type of experiment: functional, cell-based.
Experiment [5] addresses T2, Cannabinoid receptor 2. Put plainly: Agonist activity at CB2 receptor (unknown origin) expressed in CHO cells assessed as induction of calcium mobilization by fluo-4 AM dye-based fluorescence assay relative to CP55940. The format is functional, cell-based. In a few lines:
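Cell-based calcium mobilization, agonist mode, with CP55940 as positive control. Compounds giving more than 50% activation in a single-concentration 10 µM primary screen were run in dose-response to derive EC50.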

For experiment [6], the species on record is Homo sapiens. The experiment can be described thus: Selectivity index, ratio of EC50 for CB1 receptor (unknown origin) to EC50 for CB2 receptor (unknown origin).
The target of experiment [7] is T2, Cannabinoid receptor 2. The experiment can be described thus: Potency index, ratio of GW842166X EC50 to test compound EC50 for agonist activity at CB2 receptor (unknown origin). Type of experiment: functional.
The target in experiment [8] is T2, Cannabinoid receptor 2. Put plainly: Potency index, ratio of CP55940 EC50 to test compound EC50 for agonist activity at CB2 receptor (unknown origin). Type of experiment: functional.
Experiment [9] addresses T1, Cannabinoid receptor 1. Put plainly: Antagonist activity at CB1 receptor (unknown origin) expressed in CHO cells assessed as inhibition of CP55940-induced calcium mobilization at 10 uM preincubated for 10 mins followed by CP55940-induction by fluo-4 AM dye-based fluorescence assay relative to SR141716A. Type of experiment: functional, cell-based. The gist of the method: (§1)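 Cell-based calcium mobilization, antagonist mode, single-concentration screen at 10 µM against CB1 and CB2. SR141716A served as the antagonist-mode positive control.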

In experiment [10] the target is T2, Cannabinoid receptor 2. Put plainly: Antagonist activity at CB2 receptor (unknown origin) expressed in CHO cells assessed as inhibition of CP55940-induced calcium mobilization at 10 uM preincubated for 10 mins followed by CP55940-induction by fluo-4 AM dye-based fluorescence assay relative to SR141716A. The format is functional, cell-based. The gist of the method: as §1

T2 sequence (P34972 whole entry): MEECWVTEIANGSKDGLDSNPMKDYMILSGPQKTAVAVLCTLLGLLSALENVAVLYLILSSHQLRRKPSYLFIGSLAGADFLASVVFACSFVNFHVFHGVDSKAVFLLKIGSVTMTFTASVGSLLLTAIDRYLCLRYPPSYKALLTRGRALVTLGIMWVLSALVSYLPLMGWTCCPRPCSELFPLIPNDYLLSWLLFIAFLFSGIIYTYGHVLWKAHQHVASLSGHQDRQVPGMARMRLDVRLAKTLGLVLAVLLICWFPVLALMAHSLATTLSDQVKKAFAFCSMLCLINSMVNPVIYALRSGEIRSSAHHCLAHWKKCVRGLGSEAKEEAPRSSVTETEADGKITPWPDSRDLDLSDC
T1 sequence (P21554 whole entry): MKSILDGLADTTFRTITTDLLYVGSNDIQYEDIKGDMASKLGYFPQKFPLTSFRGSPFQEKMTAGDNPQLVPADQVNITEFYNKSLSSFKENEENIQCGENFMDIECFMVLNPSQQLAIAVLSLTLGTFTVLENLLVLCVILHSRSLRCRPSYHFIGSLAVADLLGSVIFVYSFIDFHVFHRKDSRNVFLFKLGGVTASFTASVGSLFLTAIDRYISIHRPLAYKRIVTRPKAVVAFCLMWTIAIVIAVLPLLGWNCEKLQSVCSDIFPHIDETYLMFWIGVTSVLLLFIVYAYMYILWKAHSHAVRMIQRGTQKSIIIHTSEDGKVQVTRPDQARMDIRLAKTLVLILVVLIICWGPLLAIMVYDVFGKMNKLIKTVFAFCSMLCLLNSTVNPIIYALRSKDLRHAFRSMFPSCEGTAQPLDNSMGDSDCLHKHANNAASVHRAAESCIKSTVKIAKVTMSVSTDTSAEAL

For `CC(C)c1cc(N2CCOCC2)nnc1C(=O)NC1C2CC3CC(C2)CC1C3` (stereo not given), the Activity in [1] was 26.1%; in [2], 126%. Besides, the EC50 in experiment [3] is over 10 µM; in [4] it was 0.00367 µM. In [5], the Emax worked out at 91%. In addition, the Ratio EC50 is over 2730 in experiment [6], 94 in [7] and 8 in experiment [8].
On to `CC(C)c1cc(N2CCN(C)CC2)nnc1C(=O)NC1C2CC3CC(C2)CC1C3` (stereo not given), for which the Activity in [1] turned out to be 16.7%; in experiment [2], 3.06%. Further, the inhibition was 37.3% in [9] and 10.1% in [10]. Moreover, the EC50 in [3] and in experiment [4] was over 10 µM each time.
In the case of `CC(C)c1cc(C(=O)NC2C3CC4CC(C3)CC2C4)nnc1Nc1cccc(Cl)c1` (stereo not given), the values for the Activity in experiment [1] and in experiment [2] were 2.12% and 19.2%, respectively. Besides, the values for the inhibition in experiment [9] and in [10] were 5.1% and 19.4%, respectively. The EC50 in experiment [3] and in experiment [4] was over 10 µM in each case.
For the compound `CC(C)c1cc(C(=O)NC2C3CC4CC(C3)CC2C4)nnc1NC1CCCC1` (stereo not given), the Activity came to 6.55% in experiment [1] and 122% in experiment [2]. The inhibition in experiment [9] was 24.1%. Further, the figures for the EC50 in experiment [3] and in [4] were over 10 µM and 0.0344 µM, respectively. The maximum response (Emax) in experiment [5] worked out at 114%. The values for the Ratio EC50 in experiment [6] and in experiment [7] were over 291 and over 10, respectively.
For the compound `CCCCNc1cc(C(C)C)c(C(=O)NC2CCCCC2)nn1`, the results for the Activity in [1] and in experiment [2] were 8.74% and 13.4%, respectively. Further, the inhibition in experiment [9] came out at 47.9%; in experiment [10], 50.6%. Moreover, the EC50 in experiment [3] and in experiment [4] was over 10 µM each time.
For `CCC(CC)Nc1nnc(C(=O)NC2C3CC4CC(C3)CC2C4)cc1C(C)C` (stereo not given), the Activity was -5.62% in experiment [1] and 25% in [2]. The values for the inhibition in experiment [9] and in [10] were 4.48% and 0.214%, respectively. Moreover, the EC50 in [3] and in experiment [4] was over 10 µM each time.

What is called EC50 is the concentration needed to bring the measured effect to its halfway point. For orientation: Emax means the size of the effect at its maximum, as opposed to the concentration needed. Broadly, the inhibition is the share of the control response that was lost under treatment.
